In PMC4324449 (ACS Chemical Biology, 2014):

Experiments:
[1] = Self-association by concentration-dependent UV–vis absorption; type: physicochemical; conditions: for self-association by UV–vis, in words: concentration-dependent λmax, Tris buffer pH 7.4
Procedure, shortened: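 Absorption spectra recorded over a foldamer dilution series in 10 or 1 mm cuvettes. λmax plotted against concentration and fitted to a monomer-hexamer equilibrium, with monomer and hexamer λmax as fitted variables. Salt series run in 0.05 M Tris, pH 7.4, at varying NaCl, with all salt conditions fitted globally.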

[2] = Self-association by ITC heats of dilution; type: physicochemical; conditions: dilution in TBS, 25 °C
Procedure, shortened: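 Heats of dilution at 25 °C. Foldamer at 1 mM in TBS (0.050 M Tris, 0.150 M NaCl, pH 7.4) injected serially into TBS in the calorimetric cell. Heat per injection taken from the integrated peak area, normalized over accumulated additions and plotted against final foldamer concentration. Fitted to a monomer-dimer-hexamer or monomer-hexamer model, depending on the foldamer.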

(Lys-Sal)3-CONH2 [Compound 8]
pK(hex-mon) UV–vis ([1]; concentration dependence of λmax in TBS pH 7.4, monomer-hexamer fit, K in M5): <15 | self-association by UV–vis, in words [1]: did not show any spectral changes at concentrations as high as 500 μM

(D-Cit-Sal)4-CONH2 [Compound 7]
self-association by UV–vis, in words [1]: did not appear to show significant dissociation

(Lys-Sal)4-COOH [Compound 2]
self-assembly by ITC, in words [2]: very weak to no self-assembly | self-association by UV–vis, in words [1]: did not appear to associate at all over this concentration range
